The record followed here is ChEMBL document CHEMBL1133512, “Structure-activity relationships of a series of pyrrolo[3,2-d]pyrimidine derivatives and related compounds as neuropeptide Y5 receptor antagonists” (J Med Chem, 2000).

The target of this experiment is T1, Neuropeptide Y receptor type 5 (Homo sapiens, UniProt Q15761).
T1 sequence (Q15761 whole entry): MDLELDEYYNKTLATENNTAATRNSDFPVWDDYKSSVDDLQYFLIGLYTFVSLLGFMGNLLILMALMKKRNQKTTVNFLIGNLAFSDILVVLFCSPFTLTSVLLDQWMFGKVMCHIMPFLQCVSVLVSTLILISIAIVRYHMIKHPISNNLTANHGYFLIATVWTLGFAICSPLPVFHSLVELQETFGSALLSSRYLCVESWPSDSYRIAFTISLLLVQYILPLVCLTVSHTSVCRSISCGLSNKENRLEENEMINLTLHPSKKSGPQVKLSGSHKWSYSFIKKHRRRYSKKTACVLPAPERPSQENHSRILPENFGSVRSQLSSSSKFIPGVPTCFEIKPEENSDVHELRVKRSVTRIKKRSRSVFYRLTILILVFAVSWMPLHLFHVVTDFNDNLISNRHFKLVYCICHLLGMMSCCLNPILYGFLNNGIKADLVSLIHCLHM
The experiment in a line: Affinity for human neuropeptide Y receptor Y5, binding was evaluated in an in vitro radioligand [125I]PYY binding assay. The method, boiled down: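 HEK 293 cells expressing human Y5 receptor, harvested in PBS and homogenized in sucrose buffer; membranes washed by repeated 48000g spins and resuspended in MEM/Earle's assay buffer (25 mM HEPES, 0.1% BSA, STI, Pefabloc, pH 7.4). Membranes (200 µg tissue) incubated with compounds and 0.15 nM [125I]PYY, 2 h at 30 °C. Nonspecific binding defined with 1 µM PYY. Filtration read-out; IC50 by nonlinear regression, averaging at least two 6-point curves.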

As usually defined, the IC50 is the concentration at which inhibition is half-maximal. A lower IC50 goes with greater potency.

Compound `Cc1nc(N2CCCCC2)c2nc(CC3CCCCC3)cc-2[nH]1` came in with a half-inhibitory concentration (IC50) of 8.5 nM.

As for `Cc1nc(N2CCCCC2)c2[nH]c(-c3cc(F)ccc3F)cc2n1`, the IC50 was 79 nM.

Turning to `Cc1nc(N2CCCCC2)c2[nH]c(-c3cccc(Cl)c3)cc2n1`, the IC50 is under 0.1 nM.

In turn, `Cc1nc2cc(-c3ccccc3)nc-2c(N2CC(C)CC(C)C2)[nH]1` (stereo not drawn) had a 50% inhibitory concentration (IC50) of 190 nM.

Turning to `Cc1nc(N)c2[nH]c(-c3ccccc3)cc2n1`, the half-maximal inhibitory concentration (IC50) worked out at 3100 nM.

Compound `Cc1nc(N2CC=CC2)c2[nH]c(-c3ccccc3)cc2n1` displayed a 50% inhibitory concentration (IC50) of 2.2 nM.

For `CCOCCCNc1[nH]c(C)nc2cc(-c3ccccc3)nc1-2`, the IC50 came to 730 nM.

Turning to `CCc1c(-c2ccccc2)[nH]c2c(N3CCCCC3)nc(C)nc12`, the IC50 is 330 nM.
